From ChEMBL document CHEMBL3817733, “Discovery of a novel small molecule agonist scaffold for the APJ receptor” (Bioorg Med Chem, 2016)
The source made the active and inactive calls. The calls are words filed in the database; no cut-off is given here.

Experiments:
Apelin receptor [1] = target: T1, Apelin receptor (Homo sapiens, UniProt P35414); experiment: Agonist activity at human APJ receptor expressed in cells c-expressing Galphaq16 assessed as calcium mobilization by FLIPR assay; format: functional, cell-based
T1 sequence (P35414 whole entry): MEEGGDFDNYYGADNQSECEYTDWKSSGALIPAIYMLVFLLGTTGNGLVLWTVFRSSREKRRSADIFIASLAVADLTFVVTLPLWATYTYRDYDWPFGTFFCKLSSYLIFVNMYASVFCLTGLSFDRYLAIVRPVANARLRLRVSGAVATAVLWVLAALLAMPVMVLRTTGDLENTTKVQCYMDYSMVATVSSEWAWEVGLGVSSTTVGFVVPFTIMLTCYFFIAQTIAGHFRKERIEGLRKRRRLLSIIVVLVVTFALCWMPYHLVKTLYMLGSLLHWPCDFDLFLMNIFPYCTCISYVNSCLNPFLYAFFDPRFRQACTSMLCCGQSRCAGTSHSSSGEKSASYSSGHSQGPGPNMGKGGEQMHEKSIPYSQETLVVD
Procedure, shortened: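 Human APJ-Gαq16 stable cells lifted non-enzymatically, plated 30,000/well, grown 24 h at 37 C to confluence. Loaded with Calcium 5 dye in HBSS with 20 mM HEPES, 1% BSA, 10 µM probenecid, 1 h at 37 C. FLIPR Tetra read ~17 sec baseline, then added agonist at 10x; pyr-apelin-13 as reference.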

[2] = target: Neurotensin receptor type 1 (Rattus norvegicus) (UniProt P20789); experiment: Agonist activity at rat NTS1 receptor expressed in CHOK1 cells assessed as calcium mobilization by FLIPR assay; format: functional, cell-based; conditions: CHO-K1
Neurotensin receptor type 1 (Rattus norvegicus), sequence (P20789 whole entry): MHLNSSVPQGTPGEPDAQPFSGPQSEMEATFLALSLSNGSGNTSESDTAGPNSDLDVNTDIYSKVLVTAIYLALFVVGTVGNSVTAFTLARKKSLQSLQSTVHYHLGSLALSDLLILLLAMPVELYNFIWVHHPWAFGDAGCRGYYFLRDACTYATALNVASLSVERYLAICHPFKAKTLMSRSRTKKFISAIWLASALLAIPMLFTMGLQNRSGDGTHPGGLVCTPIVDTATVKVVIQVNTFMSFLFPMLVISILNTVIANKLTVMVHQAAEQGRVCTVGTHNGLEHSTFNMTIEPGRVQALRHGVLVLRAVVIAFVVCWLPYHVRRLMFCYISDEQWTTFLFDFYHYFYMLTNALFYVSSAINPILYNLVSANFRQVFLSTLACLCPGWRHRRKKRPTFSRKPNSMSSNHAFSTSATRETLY

[3] = target: T2, Neurotensin receptor type 2 (Rattus norvegicus) (UniProt Q63384); experiment: (§1) Partial agonist activity at rat NTS2 receptor expressed in CHOK1 cells assessed as calcium mobilization by FLIPR assay; format: functional, cell-based; conditions: CHO-K1
T2 sequence (whole entry): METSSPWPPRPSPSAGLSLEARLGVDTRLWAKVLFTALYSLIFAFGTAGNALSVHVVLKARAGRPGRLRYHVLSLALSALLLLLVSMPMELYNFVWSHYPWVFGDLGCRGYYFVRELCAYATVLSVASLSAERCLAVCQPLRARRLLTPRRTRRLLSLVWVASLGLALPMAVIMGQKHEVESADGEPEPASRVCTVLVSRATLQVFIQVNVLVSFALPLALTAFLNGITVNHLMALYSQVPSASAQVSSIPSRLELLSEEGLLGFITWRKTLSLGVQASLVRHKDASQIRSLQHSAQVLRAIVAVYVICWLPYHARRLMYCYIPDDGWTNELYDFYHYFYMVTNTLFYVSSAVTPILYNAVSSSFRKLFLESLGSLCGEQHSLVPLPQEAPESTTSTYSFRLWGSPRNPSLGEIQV

[4] = target: Neurotensin receptor type 1 (Rattus norvegicus) (UniProt P20789); experiment: Antagonist activity against rat NTS1 receptor expressed in CHOK1 cells assessed as calcium mobilization by FLIPR assay; format: functional, cell-based; conditions: CHO-K1
Apelin receptor [5] = target: T1, Apelin receptor; experiment: Displacement of [125I]-apelin13 from human APJ receptor expressed in CHOK1 cell membranes after 2 hrs by scintillation counting; parameters: species or system CHO-K1
[6] = target: T3, Neurotensin receptor type 2 (Rattus norvegicus, UniProt Q63384); experiment: as §1; format: functional, cell-based, CHO-K1
T3 sequence (Q63384 whole entry): T2 sequence (whole entry)

Row | Structure (SMILES) | EC50 (Apelin receptor [1]) | other results
1 | COc1cccc(OC)c1-c1cc(C(=O)N[C@@H](CCCCNC(=O)OC(C)(C)C)C(=O)O)nn1-c1ccc(F)cc1 | > 30 µM | –
2 | COc1cccc(OC)c1-c1cc(C(=O)N[C@H](C(=O)NCC(=O)O)C2CCCCC2)nn1-c1ccc(F)cc1 | > 30 µM | –
3 | COc1cccc(OC)c1-c1cc(C(=O)N[C@H](C(=O)N(C)C)C2CCCCC2)nn1-c1ccc(F)cc1 | > 30 µM | –
4 | COc1cccc(OC)c1-c1cc(C(=O)N[C@@H](CC(C)C)C(=O)O)nn1-c1ccc(F)cc1 | > 30 µM | –
5 | COc1cccc(OC)c1-c1cc(C(=O)N2CC[C@H](C(=O)O)C2)nn1-c1ccc(F)cc1 | > 30 µM | –
6 | COc1cccc(OC)c1-c1cc(C(=O)NC(CC(=O)O)C2CCCCC2)nn1-c1ccc(F)cc1 (single isomer, unassigned) | – | Activity [2]: inactive; Emax [3]: 57%; Activity [4]: inactive
7 | COc1cccc(O)c1-c1cc(C(=O)N[C@H](C(=O)O)C2CCCCC2)nn1-c1ccc(F)cc1 | > 30 µM | –
8 | COc1cccc(OC)c1-c1cc(C(=O)N[C@H](C(=O)NCc2ccccc2)C2CCCCC2)nn1-c1ccc(F)cc1 | > 30 µM | –
9 | O=C(N[C@H](C(=O)O)C1CCCCC1)c1cc(-c2ccccc2)n(-c2ccc(F)cc2)n1 | > 30 µM | –
10 | COc1cccc(OC)c1-c1cc(C(=O)N[C@H](C(=O)O)C(C)C)nn1-c1ccc(F)cc1 | > 30 µM | –
11 | COc1cccc(OC)c1-c1cc(C(=O)N[C@H]2CC[C@H](C(=O)O)CC2)nn1-c1ccc(F)cc1 | > 30 µM | –
12 | COc1cccc(OC)c1-c1cc(C(=O)N[C@@H](CCC(N)=O)C(=O)O)nn1-c1ccc(F)cc1 | > 30 µM | –
13 | COc1cccc(OC)c1-c1cc(C(=O)N[C@H](C(=O)O)C2CCCCC2)n(-c2ccc(F)cc2)n1 | > 30 µM | –
14 | O=C(N[C@H](C(=O)O)C1CCCCC1)c1cc(-c2c(O)cccc2O)n(-c2ccc(F)cc2)n1 | > 30 µM | –
15 | COc1cccc(OC)c1-c1cc(C(=O)NC2(C(=O)O)C3CC4CC(C3)CC2C4)nn1-c1ccc(F)cc1 (configuration not stated) | > 30 µM | –
16 | COc1cccc(OC)c1-c1cc(C(=O)Nc2ccccc2C(=O)O)nn1-c1ccc(F)cc1 | > 30 µM | –
17 | COC(=O)[C@@H](NC(=O)c1cc(-c2c(OC)cccc2OC)n(-c2ccc(F)cc2)n1)C1CCCCC1 | > 30 µM | –
18 | COc1cccc(OC)c1-c1cc(C(=O)N[C@H](CC(=O)O)CC(C)C)nn1-c1ccc(F)cc1 | 9.4 µM | Ki (Apelin receptor [5]): 0.6 µM
19 | COC(=O)CNC(=O)[C@@H](NC(=O)c1cc(-c2c(OC)cccc2OC)n(-c2ccc(F)cc2)n1)C1CCCCC1 | > 30 µM | –
20 | COc1cccc(OC)c1-c1cc(C(=O)N[C@@H](CCc2ccccc2)CC(=O)O)nn1-c1ccc(F)cc1 | 3 µM | Ki (Apelin receptor [5]): 3 µM
21 | COc1cccc(OC)c1-c1cc(C(=O)NCC2CCCCC2)nn1-c1ccc(F)cc1 | > 30 µM | –
22 | COc1cccc(OC)c1-c1cc(C(=O)N[C@H](C(N)=O)C2CCCCC2)nn1-c1ccc(F)cc1 | > 30 µM | –
23 | COc1cccc(OC)c1-c1cc(C(=O)N[C@H](C(=O)O)c2ccccc2)nn1-c1ccc(F)cc1 | > 30 µM | –
24 | COc1cccc(OC)c1-c1cc(C(=O)N[C@@H](CCC2CCCCC2)CC(=O)O)nn1-c1ccc(F)cc1 | – | Activity [2]: inactive; Emax [3]: 23%; EC50 [6]: 3.41 µM; Activity [4]: inactive
25 | COc1cccc(OC)c1-c1cc(C(=O)N[C@H](C(=O)NO)C2CCCCC2)nn1-c1ccc(F)cc1 | > 30 µM | –
26 | COc1cccc(OC)c1-c1cc(C(=O)N[C@@H](C(=O)O)C2CCCCC2)nn1-c1ccc(F)cc1 | > 30 µM | –
27 | COc1cccc(OC)c1-c1cc(C(=O)N[C@@H](Cc2ccccc2)C(=O)O)nn1-c1ccc(F)cc1 | > 30 µM | –
28 | COc1cccc(OC)c1-c1cc(C(=O)NC2(C(=O)O)CCCCC2)nn1-c1ccc(F)cc1 | > 30 µM | –
29 | COc1cccc(OC)c1-c1cc(C(=O)N[C@@H](CCCCN)C(=O)O)nn1-c1ccc(F)cc1 | > 30 µM | –
30 | Cc1cc(C(=O)N[C@H](C(=O)O)C2CCCCC2)nn1-c1ccc(F)cc1 | > 30 µM | –
